Experimental data published in ChEMBL document CHEMBL2146365, “Design and synthesis of EGFR dimerization inhibitors and evaluation of their potential in the treatment of psoriasis” (Bioorg Med Chem, 2012).
Activity calls are given as the source filed them. The rule behind the calls is not given here.

Legend:
[1] = biological target: Epidermal growth factor receptor (Homo sapiens) (UniProt P00533); test: Inhibition of EGFR-mediated ERK2 phosphorylation in HPV-16 transformed human CCD-1106 cells at 116.8 uM after 30 mins by densitometric analysis; format: cell-based
How it was run: (§1)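 CCD-1106 cells were treated with compound for 30 min at 37 °C, then stimulated with EGF. Lysates were separated by SDS-PAGE, blotted to nitrocellulose and blocked in 3% BSA/NaTT. Blots were probed with p-ERK (E-4) or p-p38 (D-8) antibodies, detected by ECL and quantified by densitometry.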

[2] = test system: HaCaT; test: Induction of apoptosis in human HaCaT cells assessed as viable cells at 223.2 uM after 9 hrs by AnnexinV-FITC/propidium iodide based FACS flow cytometry; format: functional; details: read-out: Activity
How it was run: (§2)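 HaCaT cells at 10^6 cells/ml were attached overnight and exposed to vehicle, 111.6, 223.2 or 446 µM for 9 h. Cells were then trypsinized, washed in ice-cold PBS and stained with Annexin V-FITC/PI. FACScan analysis used FL1/FL2, 10,000 events per sample, scatter gating, and quadrants set with single-stain controls. Runs were in triplicate and results are means of two experiments.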

[3] = Growth inhibition of HPV-16 transformed human CCD-1106 cells after 72 hrs by MTT assay; format: functional; details: CCD-1106, 72 h
How it was run: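 Cells were seeded at 10,000 cells/well in keratinocyte serum-free medium with L-glutamine, bovine pituitary extract and EGF, at 37 °C under 5% CO2, and attached overnight. Eight drug concentrations were run with six in-plate replicates, DMSO <1%, for 72 h. MTT (0.5 mg/ml) was added for 2 h, formazan was dissolved in 90% isopropanol/10% DMSO and A590 was read. Growth is expressed relative to the untreated control.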

[4] = biological target: Epidermal growth factor receptor (Homo sapiens) (UniProt P00533); test: Inhibition of EGFR-mediated ERK1 phosphorylation in HPV-16 transformed human CCD-1106 cells at 116.8 uM after 30 mins by densitometric analysis; format: cell-based; how it was run: as §1
[5] = test system: HaCaT; test: Cytotoxicity against human HaCaT cells assessed as cell viability after 24 hrs by MTT assay; format: functional; details: read-out: LD50 (the source's name)
How it was run: (§3)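 Cells were plated at 10,000/well, attached overnight, and exposed 6 or 24 h to eight drug concentrations with six in-plate replicates (DMSO <1%). MTT (0.5 mg/ml in PBS) was added for 2 h at 37 °C, then dissolved in 90% isopropanol/10% DMSO, and A590 was read. Values were corrected against untreated controls. LD₅₀ is reported as mean ± S.E.M., n = 3.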

[6] = test system: HaCaT; test: Induction of apoptosis in human HaCaT cells assessed as late phase apoptotic/necrotic cells at 111.6 uM after 9 hrs by AnnexinV-FITC/propidium iodide based FACS flow cytometry; format: functional; how it was run: as §2
[7] = Cytotoxicity against HPV-16 transformed human CCD-1106 cells assessed as LDH release after 6 hrs by CYTOX-96 assay; format: functional; details: CCD-1106, 6 h, read-out: LD50 (the source's name)
How it was run: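 LDH release was read with the CytoTox 96 kit following the kit protocol after 6 or 24 h drug exposure. Cells were seeded at 10,000/well and attached overnight. Eight concentrations were run with six in-plate replicates; DMSO was <1% in all wells, with medium-only blanks. LD₅₀ is reported as mean ± S.E.M., n = 6. CCD-1106 were grown in supplemented keratinocyte SFM; HaCaT in DMEM/10% FBS.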

[8] = Growth inhibition of human NHEK cells after 72 hrs by neutral red uptake assay; format: functional
How it was run: (§4)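 Neutral red uptake assay over 72 h. Cells were seeded at 10,000 cells/well and attached overnight, then exposed to eight concentrations with six replicates (DMSO <1%). CCD-1106 were grown in keratinocyte SFM with supplements. HaCaT were grown in DMEM with 10% FBS and 2 mM L-glutamine. NHEK (pooled adult) were grown in keratinocyte growth medium with supplement. Values are means, n = 6, against the untreated control.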

[9] = test system: U-937; test: Growth inhibition of human U937 cells after 72 hrs by Cell Titer 96 aqueous one solution assay; format: functional
How it was run: (§5)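 Cells were grown in RPMI with 10% FBS, 2 mM L-glutamine and penicillin/streptomycin. They were seeded at 10,000 cells/well in round-bottom plates and exposed to compounds for 72 h (eight concentrations, six replicates). Cell Titer 96 AQueous One reagent was then added for 3 h at 37 °C and absorbance was read at 492 nm. Values are means, n = 6.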

[10] = test system: THP-1; test: Growth inhibition of human THP1 cells after 72 hrs by Cell Titer 96 aqueous one solution assay; format: functional; how it was run: as §5
[11] = Growth inhibition of HPV-16 transformed human CCD-1106 cells after 72 hrs by neutral red uptake assay; format: functional; details: CCD-1106, 72 h; how it was run: as §4
[12] = test system: HaCaT; test: Induction of apoptosis in human HaCaT cells assessed as activation of caspase 3/7 at 55.8 uM after 12 hrs; format: functional, cell-based
How it was run: (§6)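 HaCaT cells were seeded at 10,000 cells/0.2 ml/well, attached overnight and exposed to compound (56–446 µM) for 12 h. Caspase-3/7 activity was measured with the Apo-ONE homogeneous kit, fluorescence 499/521 nm, in triplicate, with medium-only background wells. MTT viability was run in parallel. Results are means of two experiments, t-test against control.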

[13] = Cytotoxicity against HPV-16 transformed human CCD-1106 cells assessed as cell viability after 24 hrs by MTT assay; format: functional; details: CCD-1106, 24 h, read-out: LD50 (the source's name); how it was run: as §3
[14] = test system: HaCaT; test: Induction of apoptosis in human HaCaT cells assessed as activation of caspase 3/7 at 56 to 446 uM after 12 hrs; format: functional, cell-based; how it was run: as §6
[15] = test system: HaCaT; test: Induction of apoptosis in human HaCaT cells assessed as activation of caspase 3/7 after 12 hrs; format: functional, cell-based; how it was run: as §6
[16] = test system: HaCaT; test: Induction of apoptosis in human HaCaT cells assessed as early phase apoptotic cells at 111.6 uM after 9 hrs by AnnexinV-FITC/propidium iodide based FACS flow cytometry; format: functional; how it was run: as §2
[17] = test system: HaCaT; test: Induction of apoptosis in human HaCaT cells assessed as viable cells at 446 uM after 12 hrs by MTT assay
[18] = biological target: Epidermal growth factor receptor (Homo sapiens) (UniProt P00533); test: Inhibition of phosphorylated EGFR dimerization in HPV-16 transformed human CCD-1106 cells at 126.7 uM after 30 mins by densitometric analysis; format: cell-based
How it was run: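 CCD-1106 cells were exposed to compounds for 30 min at 37 °C, then stimulated with EGF 50 ng/mL for 10 min. They were cross-linked with 2 mM BS3 for 30 min at room temperature and quenched with Tris (pH 7.5). Lysates were run on SDS-PAGE and immunoblotted for phospho-EGFR (Tyr1173) and total EGFR. The ~340 kDa dimer band was quantified by densitometry against the no-inhibitor control.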

[19] = test system: HaCaT; test: Induction of apoptosis in human HaCaT cells assessed as early phase apoptotic cells at 223.2 uM after 9 hrs by AnnexinV-FITC/propidium iodide based FACS flow cytometry; format: functional; how it was run: as §2
[20] = test system: HaCaT; test: Induction of apoptosis in human HaCaT cells assessed as late phase apoptotic/necrotic cells at 223.2 uM after 9 hrs by AnnexinV-FITC/propidium iodide based FACS flow cytometry; format: functional; how it was run: as §2

Chain of Epidermal growth factor receptor (Homo sapiens) (P00533 whole entry): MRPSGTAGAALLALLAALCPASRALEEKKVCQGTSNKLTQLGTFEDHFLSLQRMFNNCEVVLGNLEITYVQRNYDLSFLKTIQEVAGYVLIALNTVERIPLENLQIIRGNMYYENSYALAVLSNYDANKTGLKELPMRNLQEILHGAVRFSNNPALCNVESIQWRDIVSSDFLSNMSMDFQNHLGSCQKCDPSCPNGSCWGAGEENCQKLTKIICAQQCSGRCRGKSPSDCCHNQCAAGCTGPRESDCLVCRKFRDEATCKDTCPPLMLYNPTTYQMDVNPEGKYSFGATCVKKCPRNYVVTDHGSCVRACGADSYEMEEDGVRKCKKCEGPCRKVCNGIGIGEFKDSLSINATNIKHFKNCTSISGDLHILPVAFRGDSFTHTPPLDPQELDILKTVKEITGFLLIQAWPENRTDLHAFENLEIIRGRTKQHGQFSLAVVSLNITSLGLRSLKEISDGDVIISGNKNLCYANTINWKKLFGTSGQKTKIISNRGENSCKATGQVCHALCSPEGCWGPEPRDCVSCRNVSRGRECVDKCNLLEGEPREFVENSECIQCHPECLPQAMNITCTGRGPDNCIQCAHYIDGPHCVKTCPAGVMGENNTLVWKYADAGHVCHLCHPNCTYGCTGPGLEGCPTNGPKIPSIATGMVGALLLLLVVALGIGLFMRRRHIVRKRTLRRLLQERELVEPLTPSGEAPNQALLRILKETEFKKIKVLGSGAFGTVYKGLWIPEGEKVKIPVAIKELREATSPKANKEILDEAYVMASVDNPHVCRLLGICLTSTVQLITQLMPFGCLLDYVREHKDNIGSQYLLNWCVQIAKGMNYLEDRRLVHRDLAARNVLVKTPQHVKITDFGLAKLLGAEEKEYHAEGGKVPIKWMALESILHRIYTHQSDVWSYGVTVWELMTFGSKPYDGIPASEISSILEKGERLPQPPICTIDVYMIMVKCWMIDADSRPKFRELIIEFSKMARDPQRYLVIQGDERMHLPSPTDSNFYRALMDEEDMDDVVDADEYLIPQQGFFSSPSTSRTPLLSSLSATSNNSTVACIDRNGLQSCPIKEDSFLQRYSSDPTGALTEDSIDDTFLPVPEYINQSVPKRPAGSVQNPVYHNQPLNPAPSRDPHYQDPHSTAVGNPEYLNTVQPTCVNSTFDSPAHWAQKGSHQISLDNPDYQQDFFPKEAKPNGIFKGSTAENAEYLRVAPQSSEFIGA

CCOc1cc(/C=N\Nc2nc3c(c(=O)n(C)c(=O)n3C)n2Cc2ccccc2)ccc1O
inhibition [1]: 33% | viability at 223.2 µM [2]: 73% | GI50 ([3]; read-out: GI50): 2.69 µM | GI50 ([3]; read-out: pGI50 (converted)): 2.69 µM | inhibition [4]: 39% | CC50 [5]: 446 µM | Activity [6]: 6% | CC50 [7]: > 446 µM | GI50 [8]: 54 µM | growth inhibition (GI) [9]: Dose-dependent effect | GI50 ([9]; U-937, 72 h): 46 µM | growth inhibition (GI) [10]: Dose-dependent effect | GI50 ([10]; THP-1, 72 h): 36 µM | GI50 [11]: 9 µM | Activity [12]: Active | CC50 [13]: 112 µM | Activity [14]: Active | Activity [15]: Dose-dependent effect | Activity [16]: 12% | viability at 446 µM [17]: 62% | inhibition [18]: 37% | Activity [19]: 17% | Activity [20]: 10%
